Series [1] deals with Staphylococcus aureus. As to the kind of experiment: Antimicrobial activity against methicillin-sensitive Staphylococcus aureus ATCC 29213 after 18 hrs by agar dilution assay. In kind it is functional. Conditions: ATCC 29213, 18 h. For orientation: In agar dilution the substance is mixed into plates at graded concentrations.
For series [2], the system named is Staphylococcus aureus. Description: Antimicrobial activity against methicillin-sensitive Staphylococcus aureus isolate 15 after 18 hrs by agar dilution assay. In kind it is functional. Particulars: isolate 15, 18 h.
For series [3], the system named is Staphylococcus aureus. As to the kind of experiment: Antimicrobial activity against methicillin-sensitive Staphylococcus aureus isolate 13-17 after 18 hrs by agar dilution assay. In kind it is functional. Conditions: isolate 13-17, 18 h.
Series [4] concerns Staphylococcus aureus. Description: Antimicrobial activity against methicillin-sensitive Staphylococcus aureus isolate 13-19 after 18 hrs by agar dilution assay. In kind it is functional. Conditions: isolate 13-19, 18 h.
Series [5] relates to Staphylococcus aureus. As to the kind of experiment: Antimicrobial activity against methicillin-sensitive Staphylococcus aureus isolate 13-20 after 18 hrs by agar dilution assay. In kind it is functional. Conditions: isolate 13-20, 18 h.
For series [6], the system named is Staphylococcus aureus. Description: Antimicrobial activity against methicillin-sensitive Staphylococcus aureus isolate 13-21 after 18 hrs by agar dilution assay. Conditions: isolate 13-21, 18 h. In kind it is functional.
In series [7] the test system is Staphylococcus epidermidis. Description: Antimicrobial activity against methicillin-sensitive Staphylococcus epidermidis ATCC 12228 after 18 hrs by agar dilution assay. Particulars: ATCC 12228, 18 h. In kind it is functional.
Series [8] concerns Staphylococcus epidermidis. As to the kind of experiment: Antimicrobial activity against methicillin-sensitive Staphylococcus epidermidis isolate 13-1 after 18 hrs by agar dilution assay. Particulars: isolate 13-1, 18 h. In kind it is functional.
Series [9] deals with Staphylococcus saprophyticus. Description: Antimicrobial activity against Staphylococcus saprophyticus ATCC 15305 after 18 hrs by agar dilution assay. In kind it is functional. Particulars: ATCC 15305, 18 h.
In series [10] the test system is Staphylococcus hominis. Description: Antimicrobial activity against Staphylococcus hominis ATCC 35982 after 18 hrs by agar dilution assay. In kind it is functional. Particulars: ATCC 35982, 18 h.
Series [11] relates to Staphylococcus aureus. As to the kind of experiment: Antimicrobial activity against methicillin-resistant Staphylococcus aureus ATCC 33591 after 18 hrs by agar dilution assay. In kind it is functional. Conditions: ATCC 33591, 18 h. In outline:
(§1)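 Drug-resistant S. aureus (MRSA/VISA) panel. It includes ATCC reference strains and clinical isolates from patients in Chinese hospitals. MIC was determined by standard methods and reported in μg/mL, with levofloxacin as the reference drug.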

Series [12] deals with Staphylococcus aureus. As to the kind of experiment: Antimicrobial activity against methicillin-resistant Staphylococcus aureus isolate 13-18 after 18 hrs by agar dilution assay. Particulars: isolate 13-18, 18 h. In kind it is functional. Put shortly:
as §1

For series [13], the system named is Staphylococcus aureus. As to the kind of experiment: Antimicrobial activity against methicillin-resistant Staphylococcus aureus isolate 13-23 after 18 hrs by agar dilution assay. In kind it is functional. Conditions: isolate 13-23, 18 h. Put shortly: as §1
The subject of series [14] is Staphylococcus aureus. As to the kind of experiment: Antimicrobial activity against methicillin-resistant Staphylococcus aureus isolate 12-3 after 18 hrs by agar dilution assay. In kind it is functional. Particulars: isolate 12-3, 18 h. In outline: as §1
In series [15] the test system is Staphylococcus aureus. Description: Antimicrobial activity against methicillin-resistant Staphylococcus aureus isolate 12-8 after 18 hrs by agar dilution assay. In kind it is functional. Particulars: isolate 12-8, 18 h. Put shortly: as §1
The subject of series [16] is Staphylococcus aureus. As to the kind of experiment: Antimicrobial activity against methicillin-resistant Staphylococcus aureus isolate 12-13 after 18 hrs by agar dilution assay. In kind it is functional. Particulars: isolate 12-13, 18 h. Put shortly: as §1
In series [17] the test system is Staphylococcus aureus. Description: Antimicrobial activity against methicillin-resistant Staphylococcus aureus isolate 12-16 after 18 hrs by agar dilution assay. Particulars: isolate 12-16, 18 h. In kind it is functional. In outline:
as §1

The test system of series [18] is Staphylococcus aureus. As to the kind of experiment: Antimicrobial activity against methicillin-resistant Staphylococcus aureus ATCC-BAA-1708 after 18 hrs by agar dilution assay. In kind it is functional. Conditions: ATCC-BAA-1708, 18 h. Put shortly:
as §1

Series [19] relates to Staphylococcus aureus. As to the kind of experiment: Antimicrobial activity against vancomycin-intermediate Staphylococcus aureus ATCC 700698 after 18 hrs by agar dilution assay. In kind it is functional. Conditions: ATCC 700698, 18 h. In outline: (§2)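 MICs in μg/mL against drug-resistant S. aureus (MRSA/VISA) by standard methods, with levofloxacin as the reference drug. ATCC strains were used.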

Series [20] concerns Staphylococcus aureus. As to the kind of experiment: Antimicrobial activity against vancomycin-intermediate Staphylococcus aureus ATCC 700699 after 18 hrs by agar dilution assay. Conditions: ATCC 700699, 18 h. In kind it is functional. In outline: as §2
A short description of series [21]: Cytotoxicity against human A549 cells assessed as decrease in cell viability after 24 hrs by MTT assay. In kind it is cell-based. In outline:
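A549 cells were treated with compound at a series of concentrations for 24 h, and viability was read by MTT assay. Controls received 0.4% (v/v) DMSO. CC50 is given in μg/mL.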

Series [22] can be described thus: Stability in Sprague-Dawley rat blood assessed as parent compound remaining at […] after 420 mins by LC-MS/MS analysis. In kind it is ADME, tissue-based. Conditions: read-out: Stability.
In series [23] the test system is DNA. Description: Binding affinity to Escherichia coli DH5-alpha supercoiled pET-32a DNA assessed as conversion of closed circular form to open circular form of DNA at 61.5 to 492 ug/ml after 4 hrs by agarose gel electrophoresis. In kind it is nucleic-acid assay. Put shortly: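 Supercoiled pET-32a plasmid DNA was incubated with compound at increasing concentrations for 4 h at 37 °C under physiological conditions. DNA forms were resolved by agarose gel electrophoresis.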

Active and inactive are the calls of the source. The rule behind the calls is not given here. A value given as a limit tells only on which side of the number the result lay.

By MIC is commonly meant the lowest concentration that inhibits growth of the organism. The low end stands for greater potency, the high end for weaker potency. One may read the CC50 as the concentration giving 50% cytotoxicity. With `COc1ccc2c(c[n+]3c4c2ccc2c5c(cc(c24)CC3)OCO5)c1OC(C)=O.[Cl-]`, the minimum inhibitory concentration (MIC) in series [1] was 1 mg/L; in [2], 2 mg/L; in series [3] it was 1 mg/L; in series [4] it was 8 mg/L; in series [5], 2 mg/L; in [6], 4 mg/L. The minimal inhibitory concentration (MIC) in series [7] is 1 mg/L; in series [8], 2 mg/L; in [9] it was 4 mg/L; in [10], 2 mg/L; in series [11] it was 4 mg/L; in series [12], 1 mg/L. Moreover, the MIC in series [13] came out at 2 mg/L; in series [14], 4 mg/L; in series [15], 8 mg/L; in series [16], 4 mg/L; in [17], 2 mg/L; in [18] it was 8 mg/L. For the same compound, the MIC in series [19] is 16 mg/L; in series [20], 32 mg/L. Moreover, the CC50 at 24 h in series [21] is greater than 33.6 mg/L.

Turning to `COc1ccc2c(c[n+]3c4c2ccc2c5c(cc(c24)CC3)OCO5)c1NC(=O)c1csnn1.[Cl-]`, the minimal inhibitory concentration (MIC) in [1] was found to be 2 mg/L; in series [2] it was 4 mg/L; in series [3], 2 mg/L; in series [4], 2 mg/L; in [5], 2 mg/L; in series [6], 2 mg/L. Further, the minimal inhibitory concentration (MIC) was determined as 4 mg/L in series [7]; 2 mg/L in series [8]; 4 mg/L in series [9]; 2 mg/L in series [10]; 2 mg/L in series [11]; 2 mg/L in series [12]. Further, the minimal inhibitory concentration (MIC) in series [13] was found to be 2 mg/L; in series [14] it was 2 mg/L; in series [15] it was 2 mg/L; in series [16], 4 mg/L; in series [17], 2 mg/L; in [18], 2 mg/L. Further, the MIC in [19] came to 16 mg/L; in series [20], 8 mg/L. In addition, the remaining at 7 h in [22] worked out at 57.2%. Further, the CC50 at 24 h in [21] came to 16.1 mg/L. Moreover, in series [23], the outcome was Active.

As to `COc1ccc2c(c[n+]3c4c2ccc2c5c(cc(c24)CC3)OCO5)c1OCC(=O)C12CC3CC(CC(C3)C1)C2.[Br-]`, the MIC worked out at 4 mg/L in series [1]; 2 mg/L in series [2]; 2 mg/L in series [3]; 4 mg/L in series [4]; 4 mg/L in series [5]; 2 mg/L in [6]. For the same compound, the minimal inhibitory concentration (MIC) in series [7] was determined as 2 mg/L; in [8] it was 2 mg/L; in [9] it was 2 mg/L; in series [10], 2 mg/L; in [11] it was 2 mg/L; in series [12], 4 mg/L. Besides, the MIC in [13] was 2 mg/L; in series [14], 4 mg/L; in series [15], 4 mg/L; in series [16], 4 mg/L; in [17] it was 2 mg/L; in series [18], 4 mg/L. Besides, the MIC in series [19] and in series [20] was 8 mg/L throughout. In series [22], the remaining at 7 h was determined as 58%. Besides, the half-maximal cytotoxic concentration (CC50) at 24 h in [21] was determined as 2 mg/L.

(Values after ChEMBL document CHEMBL4145598, “Discovery and Development of 8-Substituted Cycloberberine Derivatives as Novel Antibacterial Agents against MRSA” (ACS Med Chem Lett, 2018).)
